Reference: ChEMBL document CHEMBL1158511, “Tricyclic dihydroquinazolinones as novel 5-HT2C selective and orally efficacious anti-obesity agents” (Bioorg Med Chem Lett, 2010)

Tests used:
[1] = tested on: Brain; test: Drug level in Sprague-Dawley rat brain at 1 mg/kg, po after 4 hrs; type: ADME, organism-based; set-up: dose 1 mg/kg, route oral; details: in vivo
Procedure, shortened: (§1)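 Male Sprague–Dawley rats were dosed po only at 1 or 10 mpk. Values are means of 2 animals. AUC was collected over 4 h. Plasma and total brain levels were taken at 4 h post dose.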

[2] = Half life in Sprague-Dawley rat at 1 mg/kg, iv; type: ADME, organism-based; set-up: dose 1 mg/kg, route intravenous; details: in vivo
Procedure, shortened: (§2)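 Male Sprague–Dawley rats were dosed at 1 mpk iv and po. Values are means of 3 animals per route.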

[3] = biological target: CYP2C9 (Homo sapiens, UniProt P11712); test: Inhibition of CYP2C9 at 10 uM; type: ADME
[4] = biological target: T1, 5-hydroxytryptamine receptor 2B (Homo sapiens, UniProt P41595); test: Displacement of [3H]LSD from human recombinant 5HT2B receptor expressed in HEK293E cells
[5] = Plasma concentration in Sprague-Dawley rat at 1 mg/kg, po after 4 hrs; type: ADME, organism-based; set-up: dose 1 mg/kg, route oral; procedure, shortened: as §1
[6] = AUC in Sprague-Dawley rat at 10 mg/kg, po after 4 hrs; type: ADME, organism-based; set-up: time < 4 hr, dose 10 mg/kg, route oral; details: plasma; procedure, shortened: as §1
[7] = tested on: Rattus norvegicus; test: Antiobesity activity in Sprague-Dawley rat assessed as reduction of food intake at 10 mg/kg, po after 20 hrs; type: functional; set-up: scale not given: the % may be the effect or the level left
[8] = Cmax in Sprague-Dawley rat at 1 mg/kg, po; type: ADME, organism-based; set-up: dose 1 mg/kg, route oral; details: in vivo; procedure, shortened: as §1
[9] = biological target: CYP3A4 (Homo sapiens, UniProt P08684); test: Inhibition of CYP3A4 at 10 uM; type: ADME
[10] = Tmax in Sprague-Dawley rat at 10 mg/kg, po; type: ADME, organism-based; set-up: dose 10 mg/kg, route oral; details: in vivo; procedure, shortened: as §1
[11] = biological target: T2, Cytochrome P450 1A2 (Homo sapiens, UniProt P05177); test: Inhibition of CYP1A2; type: ADME
T2 sequence (P05177 whole entry): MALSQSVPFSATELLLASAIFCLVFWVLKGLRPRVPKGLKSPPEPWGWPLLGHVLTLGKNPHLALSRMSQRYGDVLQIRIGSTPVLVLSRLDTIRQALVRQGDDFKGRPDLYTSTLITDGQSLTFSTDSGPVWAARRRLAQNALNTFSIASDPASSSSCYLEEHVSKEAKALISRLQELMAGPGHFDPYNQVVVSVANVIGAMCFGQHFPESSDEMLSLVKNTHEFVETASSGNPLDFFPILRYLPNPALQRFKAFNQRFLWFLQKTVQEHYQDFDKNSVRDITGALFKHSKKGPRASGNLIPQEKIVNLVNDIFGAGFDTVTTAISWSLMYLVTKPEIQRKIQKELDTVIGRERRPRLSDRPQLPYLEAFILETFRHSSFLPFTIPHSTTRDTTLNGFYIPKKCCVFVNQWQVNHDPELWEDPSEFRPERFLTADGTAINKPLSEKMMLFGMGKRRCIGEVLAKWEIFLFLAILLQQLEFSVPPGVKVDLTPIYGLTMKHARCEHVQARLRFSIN

[12] = biological target: Cytochrome P450 2C19 (Homo sapiens, UniProt P33261); test: Inhibition of CYP2C19; type: ADME
[13] = biological target: CYP2D6 (Homo sapiens, UniProt P10635); test: Inhibition of CYP2D6 at 10 uM; type: ADME
[14] = Tmax in Sprague-Dawley rat at 1 mg/kg, po; type: ADME, organism-based; set-up: dose 1 mg/kg, route oral; details: in vivo; procedure, shortened: as §1
[15] = AUC in Sprague-Dawley rat at 1 mg/kg, po after 4 hrs; type: ADME, organism-based; set-up: time < 4 hr, dose 1 mg/kg, route oral; details: plasma; procedure, shortened: as §1
[16] = biological target: T3, 5-hydroxytryptamine receptor 2A (Homo sapiens, UniProt P28223); test: Displacement of [125I]DOI from human recombinant 5HT2A receptor expressed in HEK293E cells; type: cell-based
Procedure, shortened: (§3)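 Radioligand binding with [125I]DOI at the human 5-HT2C or 5-HT2A receptor. Ki is the mean of ≥2 independent 12-point dose-response curves (n ≥4 where SD is given).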

[17] = Clearance in Sprague-Dawley rat at 1 mg/kg, iv; type: ADME, organism-based; set-up: dose 1 mg/kg, route intravenous; details: in vivo; procedure, shortened: as §2
[18] = Plasma concentration in Sprague-Dawley rat at 10 mg/kg, po after 4 hrs; type: ADME, organism-based; set-up: dose 10 mg/kg, route oral; procedure, shortened: as §1
[19] = biological target: Cytochrome P450 2D6 (Homo sapiens, UniProt P10635); test: Inhibition of CYP2D6; type: ADME
[20] = AUC (0 to infinity) in Sprague-Dawley rat at 1 mg/kg, iv; type: ADME, organism-based; set-up: time infinity, dose 1 mg/kg, route intravenous; details: plasma; procedure, shortened: as §2
[21] = biological target: T1, 5-hydroxytryptamine receptor 2B; test: Agonist activity at human recombinant 5HT2B receptor expressed in HEK293E cells by FLIPR assay; type: functional, cell-based
Procedure, shortened: (§4)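 Calcium mobilization measured by FLIPR in HEK293E cells expressing human 5-HT2A, 5-HT2B or 5-HT2C receptor. Values are means of ≥2 independent 12-point dose-response curves (n ≥4 where SD is given). mCPP is the positive control.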

[22] = tested on: Rattus norvegicus; test: Antiobesity activity in Sprague-Dawley rat assessed as reduction of caloric intake at 30 mg/kg, po after 4 days; type: functional; set-up: scale not given: the % may be the effect or the level left
Procedure, shortened: (§5)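 Male Sprague–Dawley rats, about 240 g (n = 8), were dosed orally once daily for 4 days with compound or vehicle (14% propylene glycol, 1% tween, 85% water, v/v/v). Body weight, food and water intake were measured daily and compared with vehicle.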

[23] = tested on: Brain; test: Drug level in Sprague-Dawley rat brain at 10 mg/kg, po after 4 hrs; type: ADME, organism-based; set-up: dose 10 mg/kg, route oral; details: in vivo; procedure, shortened: as §1
[24] = biological target: T3, 5-hydroxytryptamine receptor 2A; test: Agonist activity at human recombinant 5HT2A receptor expressed in HEK293E cells by FLIPR assay; type: functional, cell-based; procedure, shortened: as §4
[25] = biological target: T4, CYP1A2 (Homo sapiens, UniProt P05177); test: Inhibition of CYP1A2 at 10 uM; type: ADME
T4 sequence (P05177 whole entry): T2 sequence (P05177 whole entry)

[26] = tested on: Rattus norvegicus; test: Antiobesity activity in Sprague-Dawley rat assessed as reduction of body weight at 30 mg/kg, po after 4 days; type: functional; set-up: scale not given: the % may be the effect or the level left; procedure, shortened: as §5
[27] = Oral bioavailability in Sprague-Dawley rat at 1 mg/kg; type: ADME, organism-based; details: in vivo; procedure, shortened: as §2
[28] = biological target: CYP2C19 (Homo sapiens, UniProt P33261); test: Inhibition of CYP2C19 at 10 uM; type: ADME
[29] = biological target: T5, 5-hydroxytryptamine receptor 2C (Homo sapiens, UniProt P28335); test: Agonist activity at human recombinant 5HT2C receptor expressed in HEK293E cells by FLIPR assay; type: functional, cell-based; procedure, shortened: as §4
T5 sequence (P28335 whole entry): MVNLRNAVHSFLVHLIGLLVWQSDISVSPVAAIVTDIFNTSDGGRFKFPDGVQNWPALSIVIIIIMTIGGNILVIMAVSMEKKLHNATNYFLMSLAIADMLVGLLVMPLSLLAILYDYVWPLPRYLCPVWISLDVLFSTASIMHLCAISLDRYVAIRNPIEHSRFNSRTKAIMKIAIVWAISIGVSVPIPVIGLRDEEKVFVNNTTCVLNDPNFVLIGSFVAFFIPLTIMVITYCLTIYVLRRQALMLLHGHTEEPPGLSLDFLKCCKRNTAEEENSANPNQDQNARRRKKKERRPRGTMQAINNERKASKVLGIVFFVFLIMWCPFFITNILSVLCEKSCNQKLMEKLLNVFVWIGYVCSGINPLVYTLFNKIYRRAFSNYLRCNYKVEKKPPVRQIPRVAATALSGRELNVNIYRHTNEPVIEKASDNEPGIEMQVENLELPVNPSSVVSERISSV

[30] = Cmax in Sprague-Dawley rat at 10 mg/kg, po; type: ADME, organism-based; set-up: dose 10 mg/kg, route oral; details: in vivo; procedure, shortened: as §1
[31] = species on record: Rattus norvegicus; test: Toxicity in Sprague-Dawley rat; type: organism-based; details: in vivo
[32] = biological target: Cytochrome P450 2C9 (Homo sapiens, UniProt P11712); test: Inhibition of CYP2C9; type: ADME
[33] = Volume of distribution at steady state in Sprague-Dawley rat at 1 mg/kg, iv; type: ADME, organism-based; set-up: dose 1 mg/kg, route intravenous; details: in vivo, read-out: Vdss; procedure, shortened: as §2
[34] = biological target: hERG (Homo sapiens, UniProt Q12809); test: Inhibition of human ERG at 10 uM by patch clamp method
[35] = AUC (0 to infinity) in Sprague-Dawley rat at 1 mg/kg, po; type: ADME, organism-based; set-up: time infinity, dose 1 mg/kg, route oral; details: plasma; procedure, shortened: as §2
[36] = biological target: T5, 5-hydroxytryptamine receptor 2C; test: Displacement of [125I]DOI from human recombinant 5HT2C receptor expressed in HEK293E cells; type: cell-based; procedure, shortened: as §3
[37] = Half life in Sprague-Dawley rat at 1 mg/kg, po; type: ADME, organism-based; set-up: dose 1 mg/kg, route oral; details: in vivo; procedure, shortened: as §2
[38] = biological target: Cytochrome P450 3A4 (Homo sapiens, UniProt P08684); test: Inhibition of CYP3A4; type: ADME
Chain of Cytochrome P450 3A4 (P08684 whole entry): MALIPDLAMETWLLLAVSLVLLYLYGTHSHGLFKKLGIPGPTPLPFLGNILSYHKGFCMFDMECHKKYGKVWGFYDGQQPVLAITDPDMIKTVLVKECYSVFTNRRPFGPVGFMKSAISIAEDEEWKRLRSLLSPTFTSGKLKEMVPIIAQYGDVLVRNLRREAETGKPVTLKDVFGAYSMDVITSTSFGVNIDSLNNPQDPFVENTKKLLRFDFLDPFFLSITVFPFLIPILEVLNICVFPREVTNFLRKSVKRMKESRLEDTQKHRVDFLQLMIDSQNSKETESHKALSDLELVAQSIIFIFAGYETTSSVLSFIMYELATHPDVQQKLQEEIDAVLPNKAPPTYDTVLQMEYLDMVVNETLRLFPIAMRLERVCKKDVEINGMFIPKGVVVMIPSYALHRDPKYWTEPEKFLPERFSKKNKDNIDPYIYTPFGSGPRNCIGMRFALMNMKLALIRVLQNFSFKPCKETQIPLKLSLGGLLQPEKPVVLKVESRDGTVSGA

T1 sequence (P41595 whole entry): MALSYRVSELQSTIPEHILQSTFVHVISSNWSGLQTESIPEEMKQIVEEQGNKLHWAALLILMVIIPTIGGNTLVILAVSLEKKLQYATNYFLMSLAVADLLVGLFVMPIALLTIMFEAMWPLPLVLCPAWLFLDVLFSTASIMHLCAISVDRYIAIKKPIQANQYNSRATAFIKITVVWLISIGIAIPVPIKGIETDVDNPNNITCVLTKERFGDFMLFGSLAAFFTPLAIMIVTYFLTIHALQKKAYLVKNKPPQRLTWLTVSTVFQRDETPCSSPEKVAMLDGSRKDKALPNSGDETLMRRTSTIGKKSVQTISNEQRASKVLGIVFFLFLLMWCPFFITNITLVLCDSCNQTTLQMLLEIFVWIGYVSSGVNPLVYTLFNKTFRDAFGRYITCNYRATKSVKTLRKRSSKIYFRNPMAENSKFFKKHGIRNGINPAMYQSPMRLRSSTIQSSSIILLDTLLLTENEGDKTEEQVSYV
T3 sequence (P28223 whole entry): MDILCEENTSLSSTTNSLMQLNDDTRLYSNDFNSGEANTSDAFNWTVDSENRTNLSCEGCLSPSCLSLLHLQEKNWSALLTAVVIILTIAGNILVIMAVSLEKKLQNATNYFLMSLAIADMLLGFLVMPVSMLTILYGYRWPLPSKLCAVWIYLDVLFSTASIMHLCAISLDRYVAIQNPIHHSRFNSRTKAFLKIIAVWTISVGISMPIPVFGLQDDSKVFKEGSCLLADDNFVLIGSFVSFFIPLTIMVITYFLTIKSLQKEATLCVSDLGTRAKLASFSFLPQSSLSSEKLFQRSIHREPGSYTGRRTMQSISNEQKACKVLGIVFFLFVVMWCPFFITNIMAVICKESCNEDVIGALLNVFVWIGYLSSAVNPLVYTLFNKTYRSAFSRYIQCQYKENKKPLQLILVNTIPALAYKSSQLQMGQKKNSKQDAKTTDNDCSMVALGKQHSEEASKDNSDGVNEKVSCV
Chain of Cytochrome P450 2C19 (P33261 whole entry): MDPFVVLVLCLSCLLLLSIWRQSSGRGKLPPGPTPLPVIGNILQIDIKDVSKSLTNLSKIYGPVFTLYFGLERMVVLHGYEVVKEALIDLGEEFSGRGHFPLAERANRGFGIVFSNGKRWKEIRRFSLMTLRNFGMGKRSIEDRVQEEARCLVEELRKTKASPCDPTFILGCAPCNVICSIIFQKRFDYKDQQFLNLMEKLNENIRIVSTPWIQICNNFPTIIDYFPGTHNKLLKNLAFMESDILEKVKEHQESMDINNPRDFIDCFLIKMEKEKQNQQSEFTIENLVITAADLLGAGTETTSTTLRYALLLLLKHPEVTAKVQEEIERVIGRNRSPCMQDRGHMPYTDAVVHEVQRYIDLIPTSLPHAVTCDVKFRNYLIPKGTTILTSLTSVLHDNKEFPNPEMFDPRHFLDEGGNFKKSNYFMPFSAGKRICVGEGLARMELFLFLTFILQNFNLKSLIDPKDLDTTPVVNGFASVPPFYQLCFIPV
Chain of CYP2C19 (P33261 whole entry): as above
Chain of CYP2D6 (P10635 whole entry): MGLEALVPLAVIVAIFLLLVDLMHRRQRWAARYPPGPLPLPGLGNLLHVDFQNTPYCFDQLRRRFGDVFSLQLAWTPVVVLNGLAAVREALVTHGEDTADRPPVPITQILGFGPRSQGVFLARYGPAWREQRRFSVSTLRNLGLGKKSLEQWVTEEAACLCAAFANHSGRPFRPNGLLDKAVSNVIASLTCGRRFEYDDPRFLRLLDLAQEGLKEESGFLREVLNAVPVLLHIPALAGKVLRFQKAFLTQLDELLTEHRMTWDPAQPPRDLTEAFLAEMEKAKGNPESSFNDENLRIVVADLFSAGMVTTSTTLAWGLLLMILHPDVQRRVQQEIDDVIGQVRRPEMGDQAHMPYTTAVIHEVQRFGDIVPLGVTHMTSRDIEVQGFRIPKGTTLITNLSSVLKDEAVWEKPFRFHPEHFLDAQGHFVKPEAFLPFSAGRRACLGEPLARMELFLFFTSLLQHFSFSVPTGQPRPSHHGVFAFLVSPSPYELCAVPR
Chain of Cytochrome P450 2D6 (P10635 whole entry): as above
Chain of hERG (Q12809 whole entry): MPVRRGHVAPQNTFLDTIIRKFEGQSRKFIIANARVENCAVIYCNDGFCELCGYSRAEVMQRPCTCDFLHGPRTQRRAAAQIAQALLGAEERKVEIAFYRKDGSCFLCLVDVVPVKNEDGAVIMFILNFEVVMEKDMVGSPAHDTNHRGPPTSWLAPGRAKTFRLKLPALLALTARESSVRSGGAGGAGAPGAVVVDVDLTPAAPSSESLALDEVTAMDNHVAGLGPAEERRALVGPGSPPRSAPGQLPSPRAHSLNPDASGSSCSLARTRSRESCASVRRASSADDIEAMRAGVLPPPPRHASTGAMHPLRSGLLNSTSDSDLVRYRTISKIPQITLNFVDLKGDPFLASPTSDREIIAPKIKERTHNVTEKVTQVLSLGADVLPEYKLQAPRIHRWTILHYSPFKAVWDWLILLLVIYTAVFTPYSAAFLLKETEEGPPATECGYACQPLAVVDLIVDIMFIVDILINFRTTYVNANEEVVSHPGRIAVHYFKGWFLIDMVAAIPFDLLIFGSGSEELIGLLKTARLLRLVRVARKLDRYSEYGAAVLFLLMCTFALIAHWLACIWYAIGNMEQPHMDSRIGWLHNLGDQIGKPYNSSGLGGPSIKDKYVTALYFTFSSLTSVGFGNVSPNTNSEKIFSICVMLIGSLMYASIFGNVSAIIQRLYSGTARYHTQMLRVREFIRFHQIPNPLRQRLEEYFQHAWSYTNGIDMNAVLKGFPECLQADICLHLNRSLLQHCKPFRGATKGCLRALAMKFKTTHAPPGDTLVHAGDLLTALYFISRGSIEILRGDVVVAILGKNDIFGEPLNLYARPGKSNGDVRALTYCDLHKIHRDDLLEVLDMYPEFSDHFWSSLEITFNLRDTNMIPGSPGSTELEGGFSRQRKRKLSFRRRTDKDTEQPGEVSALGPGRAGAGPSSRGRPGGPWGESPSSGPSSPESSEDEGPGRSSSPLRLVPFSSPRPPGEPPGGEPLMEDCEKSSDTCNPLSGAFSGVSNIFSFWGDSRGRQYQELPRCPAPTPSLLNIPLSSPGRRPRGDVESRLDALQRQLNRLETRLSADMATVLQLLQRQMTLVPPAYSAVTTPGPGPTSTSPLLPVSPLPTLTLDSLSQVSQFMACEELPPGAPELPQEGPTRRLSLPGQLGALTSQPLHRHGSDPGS
Chain of CYP3A4 (P08684 whole entry): as the sequence (P08684 whole entry) above
Chain of CYP2C9 (P11712 whole entry): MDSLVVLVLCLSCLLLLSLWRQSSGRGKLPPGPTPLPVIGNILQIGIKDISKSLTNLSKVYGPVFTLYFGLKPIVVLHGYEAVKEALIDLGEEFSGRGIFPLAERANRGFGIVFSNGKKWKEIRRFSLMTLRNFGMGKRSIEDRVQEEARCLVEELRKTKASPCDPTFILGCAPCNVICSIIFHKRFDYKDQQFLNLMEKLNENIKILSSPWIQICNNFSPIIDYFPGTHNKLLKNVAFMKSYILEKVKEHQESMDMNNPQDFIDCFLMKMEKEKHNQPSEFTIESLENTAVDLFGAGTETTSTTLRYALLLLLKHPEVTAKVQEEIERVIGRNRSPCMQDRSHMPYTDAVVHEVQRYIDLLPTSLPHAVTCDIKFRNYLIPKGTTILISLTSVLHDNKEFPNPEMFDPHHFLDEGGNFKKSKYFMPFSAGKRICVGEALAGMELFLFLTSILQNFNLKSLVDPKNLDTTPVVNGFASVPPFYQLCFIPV

In the case of Cc1cccc2c1C(=O)NC1CNCCN21 (single isomer, unassigned; (+)), the Drug uptake [1] is reported as 326 nmol/kg, the half-life [2] is reported as 54 min and the inhibition at 10 µM [3] is reported as greater than 50%. For the same compound, the Ki [4] was 0.0086 µM, the concentration at 4 h [5] was 0.219 µM and the AUC at 4 h [6] was 1240 nM·h. The Activity [7] was 22%, the Cmax [8] was 0.293 µM and the inhibition at 10 µM [9] was greater than 50%. The Tmax [10] was 30 min, the IC50 [11] was greater than 40 µM and the IC50 [12] was greater than 40 µM. The inhibition at 10 µM [13] was greater than 50%, the Tmax [14] was 60 min and the AUC at 4 h [15] was 1040 nM·h. The Ki [16] was 0.229 µM, the clearance [17] was 1.62 L/h/kg and the concentration at 4 h [18] was 2.12 µM. It also gave an IC50 [19] greater than 40 µM, an AUC(0-inf) [20] of 2340 nM·h and an EC50 [21] greater than 10 µM. The Activity [22] was 16%, the Drug uptake [23] was 3010 nmol/kg and the EC50 [24] was greater than 10 µM. It also gave an inhibition at 10 µM [25] greater than 50%, an Activity [26] of 4.1% and a bioavailability [27] of 49%. For the same compound, the inhibition at 10 µM [28] was greater than 50%, the EC50 [29] was 0.045 µM and the Cmax [30] was 5.38 µM. For the same compound, the Activity [31] was “Non-toxic”, the IC50 [32] was greater than 40 µM and the Vd [33] was 1.3 L/kg. It also gave an inhibition at 10 µM [34] of 37%, an AUC(0-inf) [35] of 1150 nM·h and a Ki [36] of 0.089 µM. It also gave a half-life [37] of 150 min and an IC50 [38] greater than 40 µM.
